Assay [1] has as its system L1210. Put plainly: Antitumor activity against L1210 leukemia cells expressed as dose concentration that reduces number of cells by 50% after 48 hrs exposure to drug. It is filed as functional. Conditions: Mus musculus, L1210, 48 h; read-out: ID50 (the source's name). The procedure, abridged: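 L1210 leukemia cells grown in vitro with drug for 48 h; cell number counted against untreated control; ID50 taken as the concentration cutting cell number by 50%.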

The species entered for assay [2] is Rattus norvegicus. Put plainly: Benzo[a]pyrene induced rat hepatic microsomal hydroxylation in vitro. It is filed as functional. To be noted: Liver. A digest of the protocol:
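Liver microsomes from male Sprague–Dawley rats given benzo[a]pyrene 20 mg/kg/day ip in sunflower oil for 2 days, killed 2 days after last dose. Microsomes 0.5 mg protein/mL in Tris-HCl 0.02 M pH 7.4 with 1.15% KCl; olivacine acetate at five levels, 5–50 µM; NADPH 1 mg/mL; 37 °C, 5 min. Butanol extract, HPLC; Km/Vmax by Lineweaver-Burk; two rats.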

Assay [3] is filed under the species Rattus norvegicus. Put plainly: Non induced rat hepatic microsomal hydroxylation in vitro. It is filed as functional. To be noted: Liver. A digest of the protocol:
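Liver microsomes from male Sprague–Dawley rats given only vehicle ip (sunflower oil or 0.9% NaCl). Microsomes 0.5 mg protein/mL in Tris-HCl 0.02 M pH 7.4 with 1.15% KCl; olivacine acetate at five levels, 5–50 µM; NADPH 1 mg/mL; 37 °C, 5 min. Butanol extract, HPLC; Km/Vmax by Lineweaver-Burk; two rats.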

For assay [4], the species on record is Rattus norvegicus. Put plainly: Phenobarbital induced rat hepatic microsomal hydroxylation in vitro. It counts as functional. To be noted: Liver. The procedure, abridged: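 Liver microsomes from male Sprague–Dawley rats given phenobarbital 80 mg/kg/day ip in 0.9% NaCl for 3 days, killed 2 days after last dose. Microsomes 0.5 mg protein/mL in Tris-HCl 0.02 M pH 7.4 with 1.15% KCl; olivacine acetate at five levels, 5–50 µM; NADPH 1 mg/mL; 37 °C, 5 min. Butanol extract, HPLC; Km/Vmax by Lineweaver-Burk; two rats.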

The test system of assay [5] is L1210. In words: Antitumor efficiency against L1210 leukemia cells expressed as % increase in life span (ILS) 24 hrs after ip grafting (10e5 cells). It counts as functional, Mus musculus. A digest of the protocol:
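DBA/2 mice given 10^5 L1210 cells intraperitoneally, then a single ip drug dose 24 h later. ILS = (median survival of treated − median survival of controls) / median survival of controls × 100.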

In assay [6] the test system is Mus musculus. In words: Cytotoxicity against L1210 leukemia cells administered through intraperitoneal route in mice. It counts as functional.
For assay [7], the system named is Mus musculus. Put plainly: Highest nonlethal dose against mice administered through intraperitoneal route. It counts as functional.

Molecules are shown by their SMILES.

As to `Cc1nccc2c(C)c3[nH]c4c(O)cccc4c3cc12`, the IC50 in the assay with L1210 [1] stood at 12.8 µM. In addition, the results for the Km in the assay filed under Rattus norvegicus [2], in the assay listed under Rattus norvegicus [3] and in the assay listed under Rattus norvegicus [4] were 29 µM, 29.4 µM and 41.4 µM, respectively.
As for `Cc1nccc2c(C)c3[nH]c4ccccc4c3cc12`, in the assay with L1210 [5], the ILS is 35%. Besides, the IC50 in the assay on L1210 [1] turned out to be 2.03 µM. The molecule further registered an LD0 with Mus musculus [6] of 250 mg/kg.
With `Cc1c2ccncc2c(C)c2c1[nH]c1ccccc12` [ELLIPTECINE], in the assay with L1210 [1], the IC50 came to 0.99 µM. The molecule further gave an LD0 with Mus musculus [6] of 50 mg/kg.
`Cc1nccc2c(C)c3[nH]c4ccc(O)cc4c3cc12` yielded an ILS in the assay on L1210 [5] of 39%. Also, in the assay with L1210 [1], the IC50 is 0.06 µM. This molecule registered an LD0 in the assay on Mus musculus [7] of 50 mg/kg. The Km amounted to 22.2 µM in the assay listed under Rattus norvegicus [2], 25 µM in the assay filed under Rattus norvegicus [3] and 40 µM in the assay listed under Rattus norvegicus [4]. Besides, the Vmax in the assay listed under Rattus norvegicus [2] was determined as 7.14 nM/min; in the assay filed under Rattus norvegicus [3], 0.58 nM/min; in the assay listed under Rattus norvegicus [4] it was 1.28 nM/min.

These data come from ChEMBL document CHEMBL1123006, “Synthesis and cytotoxic activity of hydroxylated derivatives of olivacine in relation with their biotransformation” (1985).
